Source: ChEMBL document CHEMBL1153929, “Exploration and synthesis of curcumin analogues with improved structural stability both in vitro and in vivo as cytotoxic agents” (Bioorg Med Chem, 2009)

How the values were obtained:
[1] = test system: PC-3; experiment: Cytotoxicity against human PC3 cells after 72 hrs by MTT assay; format: functional, cell-based; details: PC-3, 72 h
Summary of the method: (§1)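 Cells were plated at 5000 per well in 1640 medium with 5% heat-inactivated calf serum and penicillin/streptomycin, at 37 °C and 5% CO2. After 24 h, compounds in DMSO were added at final 100, 33.3, 11.1 and 3.7 µg/ml for 72 h. MTT (5 mg/ml in 0.9% NaCl) was then added for 3 h, the formazan dissolved in DMSO, and absorbance read at 570 nm.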

[2] = Hydrolytic stability assessed as compound degradation at 2 mg in sodium dihydrogen phosphate buffered 0.3% sodium carboxymethylcellulose solution at pH 7.4 after 45 hrs by HPLC; format: physicochemical; details: read-out: Activity
Summary of the method: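 2 mg of sample was vortexed into 1 ml of 0.3% (w/v) CMCNa solution in phosphate buffer at pH 7.4 and kept in the dark at 37 °C. HPLC peak areas were recorded. Degradation = (area at 0 h − area at end time) / area at 0 h × 100%.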

[3] = test system: HeLa; experiment: Cytotoxicity against human HeLa cells after 72 hrs by MTT assay; format: functional, cell-based; summary of the method: as §1
[4] = test system: KB (human); experiment: Cytotoxicity against human KB cells after 72 hrs by MTT assay
[5] = test system: HL-60 (human); experiment: Cytotoxicity against human HL60 cells after 72 hrs by MTT assay; details: HL-60, 72 h
[6] = Cytotoxicity against human LS 174T cells after 72 hrs by MTT assay; format: functional, cell-based; details: LS174T; summary of the method: as §1
[7] = test system: BGC-823; experiment: Cytotoxicity against human BGC823 cells after 72 hrs by MTT assay; format: functional, cell-based; details: BGC-823, 72 h; summary of the method: as §1
[8] = test system: CNE; experiment: Cytotoxicity against human CNE cells after 72 hrs by MTT assay; format: functional, cell-based; summary of the method: as §1

SMILES	IC50 [1] [µM]	degraded at 45 h [2] [%]	IC50 [3] [µM]	IC50 [4] [µM]	IC50 [5] [µM]	IC50 [6] [µM]	IC50 [7] [µM]	IC50 [8] [µM]
O=C1/C(=C/C=C/c2ccccc2)CC/C1=C\C=C\c1ccccc1	117	0						
CCOc1ccc(/C=C2\CC/C(=C\c3ccc(OCC)cc3)C2=O)cc1		0	24					
C=CCOc1ccc(/C=C2\CCC/C(=C\c3ccc(OCC=C)c(OC)c3)C2=O)cc1OC		0		102				
COc1cc(/C=C2\CCC/C(=C\c3cc(OC)c(OC)c(OC)c3)C2=O)cc(OC)c1OC	22.7	0	27.5	117	29.3			
COc1ccccc1/C=C1\CC/C(=C\c2ccccc2OC)C1=O	5.3	0			2.3			
COc1cccc(/C=C/C(=O)/C=C/c2cccc(OC)c2OC)c1OC		0		24.3	4.5	48	24.4	
O=C(/C=C/c1ccc(Br)o1)/C=C/c1ccc(Br)o1	34.3	0	16.8	24.5		58.8	30.9	
CC(C)(C)c1ccc(/C=C/C(=O)/C=C/c2ccc(C(C)(C)C)cc2)cc1	12	0	21.8					89.8
C=CCOc1cc(/C=C2\CC/C(=C\c3ccc(OC)c(OCC=C)c3)C2=O)ccc1OC		0					32.6	
Cn1cccc1/C=C1\CC/C(=C\c2cccn2C)C1=O		0				9.2		
CN(C)c1ccc(/C=C2\CC/C(=C\c3ccc(N(C)C)cc3)C2=O)cc1		0						
O=C1/C(=C/c2ccc(F)cc2)CC/C1=C\c1ccc(F)cc1		0	1.2					
Cc1ccc(C)c(/C=C2\CCC/C(=C\c3cc(C)ccc3C)C2=O)c1		0		35.3				
O=C1/C(=C/c2ccc(OC3CCCCO3)cc2)CC/C1=C\c1ccc(OC2CCCCO2)cc1 (centres undefined)		0	39.1					
O=C1/C(=C/c2ccccc2F)CCC/C1=C\c1ccccc1F	45.8	0	15.5	74.1				130
O=C(/C=C/c1ccc2ccccc2c1)/C=C/c1ccc2ccccc2c1		0			69.2		39.7	
O=C1/C(=C/c2ccccc2C(F)(F)F)CCC/C1=C\c1ccccc1C(F)(F)F		0	46.3	54				
O=C1/C(=C/c2ccccc2Cl)CCC/C1=C\c1ccccc1Cl	13.8	0		6.7	98.3	4.2	4.4	
Cc1ccc(/C=C2\CCC/C(=C\c3ccc(C)s3)C2=O)s1	77.6	0		249				
O=C(/C=C/C=C/c1ccccc1)/C=C/C=C/c1ccccc1		0			36.5			
O=C1/C(=C/c2ccc(OC3CCCCO3)cc2)CCC/C1=C\c1ccc(OC2CCCCO2)cc1 (centres undefined)		0			134	3.9		
O=C1/C(=C/c2cccs2)CCC/C1=C\c1cccs1 [TENYLIDONE]		0		86				
O=C1/C(=C/c2ccc3ccccc3c2)CC/C1=C\c1ccc2ccccc2c1		0					38.1	
COc1cc(/C=C2\CC/C(=C\c3cc(OC)c(OC)c(OC)c3)C2=O)cc(OC)c1OC		0						
O=C1/C(=C/c2ccc(F)cc2)CCC/C1=C\c1ccc(F)cc1		0		150	58.1	7.4	87.3	77.9
COc1cccc(/C=C2\CC/C(=C\c3cccc(OC)c3OC)C2=O)c1OC		0	249					
Cc1ccc(C)c(/C=C/C(=O)/C=C/c2cc(C)ccc2C)c1	5.2	0	6.1			103		17.7

SMILES	IC50 [1] [µM]	degraded at 45 h [2] [%]	IC50 [3] [µM]	IC50 [4] [µM]	IC50 [5] [µM]	IC50 [6] [µM]	IC50 [7] [µM]	IC50 [8] [µM]
O=C(/C=C/c1ccc(OC2CCCCO2)cc1)/C=C/c1ccc(OC2CCCCO2)cc1 (centres undefined)	43.4	0			0.3			
O=C1/C(=C/c2cccc(Br)c2)CCC/C1=C\c1cccc(Br)c1		0	15.7	15.9		11.5		
COc1cc(/C=C/C(=O)/C=C/c2cc(OC)c(OC)c(OC)c2)cc(OC)c1OC	8.8	0	95	98.7		148		
O=C1/C(=C/c2ccc3c(c2)OCO3)CC/C1=C\c1ccc2c(c1)OCO2		0			225			
O=C1/C(=C/c2ccc(Br)s2)CC/C1=C\c1ccc(Br)s1		0				9		
Cn1cccc1/C=C1\CCC/C(=C\c2cccn2C)C1=O		0		2.3				
O=C1/C(=C/c2ccccc2C(F)(F)F)CC/C1=C\c1ccccc1C(F)(F)F		0		< 9.34		213		
Cc1ccsc1/C=C/C(=O)/C=C/c1sccc1C	138	0						
CCOc1ccc(/C=C2\CCC/C(=C\c3ccc(OCC)cc3)C2=O)cc1		0			85.8	5.6		
O=C(/C=C/c1ccc(F)cc1)/C=C/c1ccc(F)cc1	15.2	0		94.6		98.8		
O=C1/C(=C/c2ccccc2Cl)CC/C1=C\c1ccccc1Cl		0		96	87.2			
CC(C)(C)c1ccc(/C=C2\CCC/C(=C\c3ccc(C(C)(C)C)cc3)C2=O)cc1		0		78.9				
O=C1/C(=C/c2ccc(Br)o2)CCC/C1=C\c1ccc(Br)o1	21.8	0			65.8			
C=CCOc1ccc(/C=C2\CCC/C(=C\c3ccc(OCC=C)cc3)C2=O)cc1		0		85.3				
O=C1/C(=C/c2ccccc2Br)CC/C1=C\c1ccccc1Br	24.7	0		109				32.8
O=C1/C(=C/c2ccccc2Br)CCC/C1=C\c1ccccc1Br		0		55.3				
COc1ccccc1/C=C/C(=O)/C=C/c1ccccc1OC		0	161	< 12.6	< 12.6			
CN(C)CCCOc1ccc(/C=C2\CC/C(=C\c3ccc(OCCCN(C)C)cc3)C2=O)cc1		0		3.3				2.4
O=C1/C(=C/C=C/c2ccccc2)CCC/C1=C\C=C\c1ccccc1	61.5	0	49.9	29.4		24.3	15.6	
O=C(/C=C/c1ccccc1C(F)(F)F)/C=C/c1ccccc1C(F)(F)F	0.35	0		< 3.7	< 10			
O=C(/C=C/c1ccc(O)cc1)/C=C/c1ccc(O)cc1	48.9	0	217	41.5				
COc1cccc(/C=C2\CCC/C(=C\c3cccc(OC)c3OC)C2=O)c1OC		0		179		84.5	55.3	
O=C(/C=C/c1ccccc1Cl)/C=C/c1ccccc1Cl		0		59	8.6			
C=CCOc1ccc(/C=C/C(=O)/C=C/c2ccc(OCC=C)cc2)cc1		0			64.6			
O=C(/C=C/c1cccs1)/C=C/c1cccs1	10.3	0	6.2	123		79.5		154
COc1cc(/C=C2\CCC/C(=C\c3ccc(O)c(OC)c3)C2=O)ccc1O [CYCLOVALONE]		0		< 10.1		4.6		17.6
